# According to ChEMBL document CHEMBL4257478, “Design, synthesis and evaluation of (R)-3-(7-(methyl(7H-pyrrolo[2,3-d]pyrimidin-4-yl)amino)-5-azaspiro[2.4]heptan-5-yl)-3-oxopropanenitrile as a JAK1-selective inhibitor” (Medchemcomm, 2018):
# Calls of active or inactive are those of the source. The calls are words filed in the database; no cut-off is given here.
# Legend:
# [1] = molecular target: T1, Tyrosine-protein kinase JAK1 (Homo sapiens, UniProt P23458); assay: Inhibition of human JAK1 at 1 uM using GEEPLYWSFPAKKK as substrate after 40 mins in presence of [gamma-33P-ATP] by scintillation counting method relative to control
# T1 sequence (P23458 whole entry): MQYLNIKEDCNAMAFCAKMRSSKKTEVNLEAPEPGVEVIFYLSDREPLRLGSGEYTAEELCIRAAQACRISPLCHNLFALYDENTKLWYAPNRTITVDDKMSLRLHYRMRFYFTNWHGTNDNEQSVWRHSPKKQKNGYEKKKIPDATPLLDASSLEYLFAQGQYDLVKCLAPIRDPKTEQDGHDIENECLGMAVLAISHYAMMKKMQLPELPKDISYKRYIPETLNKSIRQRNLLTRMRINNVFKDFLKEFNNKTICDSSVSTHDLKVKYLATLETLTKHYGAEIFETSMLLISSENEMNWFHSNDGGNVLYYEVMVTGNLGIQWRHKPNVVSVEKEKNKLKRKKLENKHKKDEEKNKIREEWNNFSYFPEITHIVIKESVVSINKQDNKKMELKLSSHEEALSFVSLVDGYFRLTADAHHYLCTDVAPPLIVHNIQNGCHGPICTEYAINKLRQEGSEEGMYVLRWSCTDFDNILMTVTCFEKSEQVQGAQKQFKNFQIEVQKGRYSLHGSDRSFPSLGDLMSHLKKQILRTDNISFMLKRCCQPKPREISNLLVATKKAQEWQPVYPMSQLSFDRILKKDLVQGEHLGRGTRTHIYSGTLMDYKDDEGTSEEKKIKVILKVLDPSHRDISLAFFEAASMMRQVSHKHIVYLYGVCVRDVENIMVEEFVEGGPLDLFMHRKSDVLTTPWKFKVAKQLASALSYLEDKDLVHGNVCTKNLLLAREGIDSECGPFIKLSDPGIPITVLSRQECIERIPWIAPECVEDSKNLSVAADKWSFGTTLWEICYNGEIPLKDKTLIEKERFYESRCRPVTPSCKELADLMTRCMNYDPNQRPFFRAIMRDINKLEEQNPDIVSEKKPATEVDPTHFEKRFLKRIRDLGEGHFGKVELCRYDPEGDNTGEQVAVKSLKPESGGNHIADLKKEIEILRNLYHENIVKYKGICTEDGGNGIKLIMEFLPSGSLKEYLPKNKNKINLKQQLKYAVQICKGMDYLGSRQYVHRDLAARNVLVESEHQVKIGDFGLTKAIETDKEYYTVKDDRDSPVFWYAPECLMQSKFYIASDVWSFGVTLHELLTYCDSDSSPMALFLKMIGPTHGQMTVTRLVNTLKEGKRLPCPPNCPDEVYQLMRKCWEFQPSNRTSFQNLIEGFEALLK
# Rattus norvegicus [2] = assay: AUC (0 to t) in Sprague-Dawley rat at 5 mg/kg, iv after 0.08 to 24 hrs by LC-MS/MS method; type: ADME, organism-based; parameters: time upper 24 hr, time lower 0.08 hr, dose 5 mg/kg, route intravenous; conditions: in vivo
# Method in brief: (§1)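 Male Sprague Dawley rats, 7-8 weeks old, n=4 per group. IV dose 5 mg/kg free base in 10% ethanol/90% PEG400; oral dose 10 mg/kg as corn oil suspension after 16 h fast. Blood taken 0.08-24 h (IV) or 0.25-24 h (PO). Plasma diluted in acetonitrile with internal standard, analysed by LC-MS/MS, parameters by non-compartmental analysis.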
# [3] = MRT in Sprague-Dawley rat at 10 mg/kg, po after 0.25 to 24 hrs by LC-MS/MS method; type: ADME, organism-based; conditions: in vivo; method in brief: as §1
# [4] = Half life in Sprague-Dawley rat at 10 mg/kg, po after 0.25 to 24 hrs by LC-MS/MS method; type: ADME, organism-based; conditions: in vivo; method in brief: as §1
# Rattus norvegicus [5] = assay: AUC (0 to infinity) in Sprague-Dawley rat at 10 mg/kg, po after 0.25 to 24 hrs by LC-MS/MS method; type: ADME, organism-based; parameters: dose 10 mg/kg, route oral, time infinity; conditions: in vivo; method in brief: as §1
# [6] = Cmax in Sprague-Dawley rat at 10 mg/kg, po after 0.25 to 24 hrs by LC-MS/MS method; type: ADME, organism-based; parameters: dose 10 mg/kg, route oral; conditions: in vivo; method in brief: as §1
# [7] = Half life in Sprague-Dawley rat at 5 mg/kg, iv after 0.08 to 24 hrs by LC-MS/MS method; type: ADME, organism-based; conditions: in vivo; method in brief: as §1
# [8] = Tmax in Sprague-Dawley rat at 10 mg/kg, po after 0.25 to 24 hrs by LC-MS/MS method; type: ADME, organism-based; conditions: in vivo
# Method in brief: (§2)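 Male Sprague Dawley rats, 7–8 weeks old, n=4, fasted 16 h. Free base given at 10 mg/kg po as a corn oil suspension (5 mL/kg); a 5 mg/kg iv arm used 10% ethanol/90% PEG400. Plasma sampled 0.25–24 h, acetonitrile-precipitated with internal standard, and measured by LC-MS/MS. Parameters derived by non-compartmental analysis.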
# Rattus norvegicus [9] = assay: AUC (0 to infinity) in Sprague-Dawley rat at 5 mg/kg, iv after 0.08 to 24 hrs by LC-MS/MS method; type: ADME, organism-based; parameters: dose 5 mg/kg, time infinity, route intravenous; conditions: in vivo; method in brief: as §1
# Rattus norvegicus [10] = assay: AUC (0 to t) in Sprague-Dawley rat at 10 mg/kg, po after 0.25 to 24 hrs by LC-MS/MS method; type: ADME, organism-based; parameters: time lower 0.25 hr, dose 10 mg/kg, time upper 24 hr, route oral; conditions: in vivo; method in brief: as §1
# [11] = Oral bioavailability in Sprague-Dawley rat at 10 mg/kg after 0.25 to 24 hrs by LC-MS/MS method; type: ADME, organism-based; conditions: in vivo; method in brief: as §2
# [12] = MRT in Sprague-Dawley rat at 5 mg/kg, iv after 0.08 to 24 hrs by LC-MS/MS method; type: ADME, organism-based; conditions: in vivo; method in brief: as §1
# [13] = molecular target: Tyrosine-protein kinase JAK2 (Homo sapiens, UniProt O60674); assay: Inhibition of human JAK2 at 1 uM using KTFCGTPEYLAPEVRREPRILSEEEQEMFRDFDYIADWC as substrate after 40 mins in presence of [gamma-33P-ATP] by scintillation counting method relative to control
# Tyrosine-protein kinase JAK2, sequence (O60674 whole entry): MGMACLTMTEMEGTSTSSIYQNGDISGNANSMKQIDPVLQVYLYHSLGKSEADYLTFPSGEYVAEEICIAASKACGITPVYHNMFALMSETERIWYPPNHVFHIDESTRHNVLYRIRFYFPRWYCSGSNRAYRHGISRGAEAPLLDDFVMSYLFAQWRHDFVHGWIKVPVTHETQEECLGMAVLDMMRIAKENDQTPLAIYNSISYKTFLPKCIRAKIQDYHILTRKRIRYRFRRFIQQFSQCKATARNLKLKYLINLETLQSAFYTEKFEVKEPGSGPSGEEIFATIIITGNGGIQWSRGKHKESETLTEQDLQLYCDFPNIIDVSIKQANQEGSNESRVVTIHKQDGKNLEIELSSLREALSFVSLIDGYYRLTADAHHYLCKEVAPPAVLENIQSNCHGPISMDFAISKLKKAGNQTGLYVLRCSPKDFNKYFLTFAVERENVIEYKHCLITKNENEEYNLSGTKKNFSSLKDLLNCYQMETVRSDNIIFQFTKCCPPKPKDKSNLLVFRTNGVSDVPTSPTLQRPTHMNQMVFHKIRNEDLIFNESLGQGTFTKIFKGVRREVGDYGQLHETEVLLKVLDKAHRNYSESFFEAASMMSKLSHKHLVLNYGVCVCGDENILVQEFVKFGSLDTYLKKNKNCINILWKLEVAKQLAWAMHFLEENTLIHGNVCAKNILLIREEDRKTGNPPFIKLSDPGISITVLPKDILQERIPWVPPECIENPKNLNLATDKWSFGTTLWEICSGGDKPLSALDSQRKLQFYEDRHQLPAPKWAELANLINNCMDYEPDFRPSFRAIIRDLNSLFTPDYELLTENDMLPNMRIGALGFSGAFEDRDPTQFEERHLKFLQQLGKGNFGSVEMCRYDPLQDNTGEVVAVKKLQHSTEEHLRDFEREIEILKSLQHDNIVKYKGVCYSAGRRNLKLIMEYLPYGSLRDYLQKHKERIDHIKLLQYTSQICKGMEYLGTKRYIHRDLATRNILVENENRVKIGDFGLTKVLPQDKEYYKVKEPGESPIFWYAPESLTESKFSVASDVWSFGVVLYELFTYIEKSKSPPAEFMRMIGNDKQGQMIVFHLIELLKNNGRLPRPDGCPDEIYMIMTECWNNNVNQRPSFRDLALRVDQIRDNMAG
# Mus musculus [14] = assay: Antiarthritic activity in collagen-induced DBA1/J mouse arthritis model assessed as decrease in infiltration of inflammatory cells in right hind ankle joints administered as po qd measured on day 19 by hematoxylin-eosin staining-based assay; type: functional, organism-based
# Method in brief: (§3)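 Male DBA1/J mice, 6 weeks old, immunized s.c. at the tail base with type II collagen (2 mg/mL) in complete Freund's adjuvant (1:1, 0.1 mL), then boosted at day 21 with collagen in incomplete Freund's adjuvant. Clinical scores taken twice weekly for 18 days; serum IL-6 and TNF-α measured after autopsy; right hind ankle assessed by histopathology and by micro-CT for bone surface/volume.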
# [15] = molecular target: Non-receptor tyrosine-protein kinase TYK2 (Homo sapiens) (UniProt P29597); conditions: 10 uM
# Non-receptor tyrosine-protein kinase TYK2 (Homo sapiens), sequence (P29597 whole entry): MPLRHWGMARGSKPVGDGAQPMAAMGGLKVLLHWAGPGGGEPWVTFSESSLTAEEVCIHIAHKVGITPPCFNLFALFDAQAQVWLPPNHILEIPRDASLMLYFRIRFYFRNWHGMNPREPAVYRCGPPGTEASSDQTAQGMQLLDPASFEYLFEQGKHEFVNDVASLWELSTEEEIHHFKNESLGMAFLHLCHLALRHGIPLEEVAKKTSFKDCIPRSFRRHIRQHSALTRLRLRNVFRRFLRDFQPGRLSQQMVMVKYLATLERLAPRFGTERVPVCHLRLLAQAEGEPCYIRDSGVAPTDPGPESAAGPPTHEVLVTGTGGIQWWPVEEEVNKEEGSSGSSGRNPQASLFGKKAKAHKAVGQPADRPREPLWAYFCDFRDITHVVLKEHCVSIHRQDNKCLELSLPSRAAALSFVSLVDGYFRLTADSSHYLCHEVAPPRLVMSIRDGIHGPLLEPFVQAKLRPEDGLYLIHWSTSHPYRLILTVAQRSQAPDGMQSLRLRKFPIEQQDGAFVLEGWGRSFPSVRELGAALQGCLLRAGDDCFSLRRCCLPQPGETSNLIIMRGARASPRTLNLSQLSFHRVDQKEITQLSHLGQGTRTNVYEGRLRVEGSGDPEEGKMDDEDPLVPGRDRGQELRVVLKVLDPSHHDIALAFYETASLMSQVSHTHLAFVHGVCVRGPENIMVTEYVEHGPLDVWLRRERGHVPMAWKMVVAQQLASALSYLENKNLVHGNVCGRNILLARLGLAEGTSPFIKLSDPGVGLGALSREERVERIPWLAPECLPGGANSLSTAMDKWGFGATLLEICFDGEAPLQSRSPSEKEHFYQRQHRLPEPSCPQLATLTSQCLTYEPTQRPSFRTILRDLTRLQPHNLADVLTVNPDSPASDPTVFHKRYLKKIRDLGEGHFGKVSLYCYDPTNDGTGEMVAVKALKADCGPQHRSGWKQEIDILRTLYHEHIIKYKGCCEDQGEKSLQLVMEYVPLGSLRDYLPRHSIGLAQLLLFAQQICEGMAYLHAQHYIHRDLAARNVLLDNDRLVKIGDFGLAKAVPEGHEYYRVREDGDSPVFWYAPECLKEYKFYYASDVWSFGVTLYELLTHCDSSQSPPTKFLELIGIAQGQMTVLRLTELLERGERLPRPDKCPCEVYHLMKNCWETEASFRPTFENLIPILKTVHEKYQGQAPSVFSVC
# [16] = molecular target: T1, Tyrosine-protein kinase JAK1; conditions: 10 uM
# Mus musculus [17] = assay: Antiarthritic activity in collagen-induced DBA1/J mouse arthritis model assessed as decrease in paw volume administered as po qd measured on day 1 and 15 by plethysmometer
# Mus musculus [18] = assay: Antiarthritic activity in collagen-induced DBA1/J mouse arthritis model assessed as decrease in ratio of bone surface to bone volume of right hind ankle joint administered as po qd measured on day 19 by micro-CT analysis; type: functional, organism-based; method in brief: as §3
# Rattus norvegicus [19] = assay: Antiarthritic activity in adjuvant-induced SPF LEW/SsNSlc rat arthritis model assessed as decrease in clinical arthritis score at 5 to 20 mg/kg, po qd measured on day 14; type: functional, organism-based
# Method in brief: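 Lewis rats were 10 weeks old after 2 weeks acclimation. Immunized s.c. at the tail base with 0.1 mL complete Freund's adjuvant containing 10 mg/mL heat-killed mycobacterium. From day 12 post-immunization (day 1), n=10 per group, oral dosing once daily for 14 days, vehicle corn oil. Clinical score and hind paw measured twice weekly.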
# Homo sapiens = species: Homo sapiens; assay: Selectivity index, ratio of IC50 for human JAK2 to IC50 for human JAK1
# Method in brief: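 Kinase activity assays run as a commercial service at Km ATP; IC50 values fitted from concentration-response data; ratio of JAK2 to JAK1 IC50.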
# Mus musculus [20] = assay: Antiarthritic activity in collagen-induced DBA1/J mouse arthritis model assessed as decrease in serum IL-6 levels administered as po qd measured on day 19 by ELISA; type: functional, organism-based; method in brief: as §3
# Mus musculus [21] = assay: Antiarthritic activity in collagen-induced DBA1/J mouse arthritis model assessed as decrease in articular surface cartilage thickness in right hind ankle joints administered as po qd measured on day 19 by hematoxylin-eosin staining-based assay; type: functional, organism-based; method in brief: as §3
# [22] = molecular target: T2, Tyrosine-protein kinase JAK3 (Homo sapiens) (UniProt P52333); conditions: 10 uM
# T2 sequence (whole entry): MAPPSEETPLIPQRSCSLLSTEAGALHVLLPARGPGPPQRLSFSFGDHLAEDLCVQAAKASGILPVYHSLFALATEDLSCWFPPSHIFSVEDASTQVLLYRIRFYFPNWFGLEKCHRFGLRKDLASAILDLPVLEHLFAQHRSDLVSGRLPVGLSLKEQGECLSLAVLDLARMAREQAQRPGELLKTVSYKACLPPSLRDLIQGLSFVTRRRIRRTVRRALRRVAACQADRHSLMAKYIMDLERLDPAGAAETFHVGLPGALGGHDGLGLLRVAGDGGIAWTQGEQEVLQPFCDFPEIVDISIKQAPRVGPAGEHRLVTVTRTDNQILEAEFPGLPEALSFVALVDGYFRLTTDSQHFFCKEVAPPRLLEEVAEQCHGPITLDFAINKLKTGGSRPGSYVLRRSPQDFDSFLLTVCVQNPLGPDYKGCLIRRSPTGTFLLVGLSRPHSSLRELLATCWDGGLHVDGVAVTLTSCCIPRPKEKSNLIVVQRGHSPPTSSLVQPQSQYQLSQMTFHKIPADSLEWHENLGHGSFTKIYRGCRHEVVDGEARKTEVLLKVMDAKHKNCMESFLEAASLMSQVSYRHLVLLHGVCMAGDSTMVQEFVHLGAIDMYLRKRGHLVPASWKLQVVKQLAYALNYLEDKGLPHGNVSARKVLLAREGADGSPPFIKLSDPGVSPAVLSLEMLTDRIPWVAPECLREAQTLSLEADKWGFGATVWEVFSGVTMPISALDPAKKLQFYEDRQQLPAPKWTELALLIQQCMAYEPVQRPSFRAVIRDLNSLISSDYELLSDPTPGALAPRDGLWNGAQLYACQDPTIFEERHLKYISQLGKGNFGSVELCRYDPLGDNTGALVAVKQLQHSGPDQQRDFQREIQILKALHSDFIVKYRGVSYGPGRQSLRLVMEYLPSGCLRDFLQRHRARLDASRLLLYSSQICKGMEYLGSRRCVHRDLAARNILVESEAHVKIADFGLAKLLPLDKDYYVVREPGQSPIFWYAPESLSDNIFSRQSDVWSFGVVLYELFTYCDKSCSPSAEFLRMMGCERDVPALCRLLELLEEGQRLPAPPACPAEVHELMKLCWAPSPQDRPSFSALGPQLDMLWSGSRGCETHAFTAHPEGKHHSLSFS
# Mus musculus [23] = assay: Antiarthritic activity in collagen-induced DBA1/J mouse arthritis model assessed as decrease in right hind ankle joint thickness administered as po qd measured on day 19 by hematoxylin-eosin staining-based assay; type: functional, organism-based; method in brief: as §3
# Mus musculus [24] = assay: Antiarthritic activity in collagen-induced DBA1/J mouse arthritis model assessed as decrease in clinical arthritis score administered as po qd measured twice weekly for 18 days; type: functional, organism-based; method in brief: as §3
smiles,measurement,setting,value
N#CCC(=O)N1C[C@H]2CCCN(c3ncnc4[nH]ccc34)[C@H]2C1,inhibition,[1],54%
CN(c1ncnc2[nH]ccc12)[C@H]1CN(C(=O)CC#N)CC12CC2.Cl,AUCt,Rattus norvegicus [2],1800 ng·h/mL
same,MRT,[3],96 min
same,half-life,[4],66 min
same,AUC,Rattus norvegicus [5],2400 ng·h/mL
same,Cmax,[6],1300 ng/mL
same,half-life,[7],36 min
same,Tmax,[8],24 min
same,AUC,Rattus norvegicus [9],1900 ng·h/mL
same,AUCt,Rattus norvegicus [10],2400 ng·h/mL
same,bioavailability,[11],65%
same,MRT,[12],42 min
N#CCC(=O)N1CCC(Oc2ncnc3[nH]ccc23)CC1,inhibition,[1],35%
N#CCC(=O)NC1CN(c2ncnc3[nH]ccc23)CC12CC2 (centres undefined),inhibition,[1],6%
same,inhibition at 1 µM,[13],10%
CN(c1ncnc2[nH]ccc12)C1CN(C(=O)CC#N)CC12CC2 (racemic),inhibition,[1],95%
CN(c1ncnc2[nH]ccc12)[C@H]1CN(C(=O)CC#N)CC12CC2,Activity,Mus musculus [14],Dose-dependent effect
same,inhibition,[15],90%
same,inhibition,[16],90%
same,Activity,Mus musculus [17],Dose-dependent effect
same,Activity,Mus musculus [18],Dose-dependent effect
same,Activity,Rattus norvegicus [19],Active
same,Ratio IC50,Homo sapiens,48
same,Activity,Mus musculus [20],Dose-dependent effect
same,Activity,Mus musculus [21],Dose-dependent effect
same,inhibition,[22],90%
same,Activity,Mus musculus [23],Dose-dependent effect
same,Activity,Mus musculus [24],Dose-dependent effect
CN(c1ncnc2[nH]ccc12)[C@@H]1CCCN(C(=O)CC#N)C1,inhibition,[1],99%
